Test results taken from ChEMBL document CHEMBL2169790, “Selective inhibitors of aldo-keto reductases AKR1C1 and AKR1C3 discovered by virtual screening of a fragment library” (J Med Chem, 2012).

Legend:
[1] = target: T1, Aldo-keto reductase family 1 member C3 (Homo sapiens, UniProt P42330); assay: Inhibition of human recombinant AKR1C3 assessed as 1-acenaphthenol oxidation by spectrophotometry
T1 sequence (P42330 whole entry): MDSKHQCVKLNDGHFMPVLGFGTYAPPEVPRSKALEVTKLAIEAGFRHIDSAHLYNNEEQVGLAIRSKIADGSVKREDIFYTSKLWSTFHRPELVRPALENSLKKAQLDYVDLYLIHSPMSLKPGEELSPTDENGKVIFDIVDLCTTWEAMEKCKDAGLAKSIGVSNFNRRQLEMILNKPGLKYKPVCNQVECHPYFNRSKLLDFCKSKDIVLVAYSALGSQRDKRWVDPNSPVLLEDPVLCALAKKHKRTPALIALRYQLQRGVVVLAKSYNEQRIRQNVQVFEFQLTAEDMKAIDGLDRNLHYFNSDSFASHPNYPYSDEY
Method in brief: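 NADH formation was monitored at 340 nm using initial velocities. IC50 was read graphically from log10[inhibitor] versus % inhibition. Ki was derived by Cheng-Prusoff for competitive inhibition.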

[2] = target: T2, Aldo-keto reductase family 1 member C1 (Homo sapiens) (UniProt Q04828); assay: Inhibition of human recombinant AKR1C1 assessed as 1-acenaphthenol oxidation at 400 uM by spectrophotometry
T2 sequence (whole entry): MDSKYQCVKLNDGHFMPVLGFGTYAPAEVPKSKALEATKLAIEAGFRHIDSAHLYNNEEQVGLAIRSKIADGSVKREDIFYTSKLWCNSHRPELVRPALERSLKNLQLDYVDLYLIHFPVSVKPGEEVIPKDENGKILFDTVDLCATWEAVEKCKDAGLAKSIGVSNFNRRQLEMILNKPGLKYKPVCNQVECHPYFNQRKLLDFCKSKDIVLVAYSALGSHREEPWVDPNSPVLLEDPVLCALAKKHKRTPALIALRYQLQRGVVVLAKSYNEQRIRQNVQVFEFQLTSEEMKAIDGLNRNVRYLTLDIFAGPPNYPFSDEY
Method in brief: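 Recombinant AKR1C1 (0.3 μM) oxidizing 30 μM 1-acenaphthenol with 2.3 mM NAD+ in 100 mM phosphate pH 9.0, 0.005% triton X-114, 5% DMSO. NADH increase was followed at 340 nm.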

[3] = target: T1, Aldo-keto reductase family 1 member C3; assay: Competitive inhibition of human recombinant AKR1C3 assessed as S-tetralol oxidation by Cheng-Prusoff equation analysis
Method in brief: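 NADPH formation followed fluorometrically; initial velocities measured in quadruplicate per inhibitor concentration. IC50 fitted as y = range/(1+I/IC50)^s + background, then converted to Ki with the Cheng-Prusoff equation for competitive inhibition.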

[4] = target: T1, Aldo-keto reductase family 1 member C3; assay: Inhibition of human recombinant AKR1C3 assessed as S-tetralol oxidation by micro plate fluorescence reader based assay
Method in brief: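 Fluorometric plate-reader read-out of NADPH formation as initial velocity. Each inhibitor concentration run in quadruplicate. IC50 from fit to y = range/(1+I/IC50)^s + background.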

[5] = target: T2, Aldo-keto reductase family 1 member C1 (Homo sapiens); assay: Inhibition of human recombinant AKR1C1 assessed as S-tetralol oxidation at 300 uM by micro plate fluorescence reader based assay
Method in brief: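 Buffer was 100 mM K3PO4 pH 7.0 with 200 μM NADP+ and 4% DMSO final. Inhibitor was tested at 300 μM, in quadruplicate. Rates are initial velocities.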

[6] = target: T3, Aldo-keto reductase family 1 member C4 (Homo sapiens) (UniProt P17516); assay: Inhibition of human recombinant AKR1C4 assessed as S-tetralol oxidation at 300 uM by micro plate fluorescence reader based assay
T3 sequence (whole entry): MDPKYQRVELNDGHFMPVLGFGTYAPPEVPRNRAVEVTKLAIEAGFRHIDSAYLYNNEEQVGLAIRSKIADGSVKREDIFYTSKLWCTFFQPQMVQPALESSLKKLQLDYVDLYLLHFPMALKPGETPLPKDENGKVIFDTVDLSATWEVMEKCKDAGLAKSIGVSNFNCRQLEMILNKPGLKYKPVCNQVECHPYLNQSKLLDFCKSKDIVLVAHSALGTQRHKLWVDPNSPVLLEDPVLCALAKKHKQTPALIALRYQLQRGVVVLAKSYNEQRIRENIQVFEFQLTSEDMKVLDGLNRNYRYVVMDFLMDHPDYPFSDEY
Method in brief: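 NADPH production was measured fluorometrically. Inhibitor was tested at 300 μM, quadruplicate wells. Inhibition was taken from initial velocities.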

[7] = target: T4, Aldo-keto reductase family 1 member C3 (Homo sapiens) (UniProt P42330); assay: Inhibition of human recombinant AKR1C3 assessed as 1-acenaphthenol oxidation at 400 uM by spectrophotometry
T4 sequence (whole entry): T1 sequence (P42330 whole entry)

[8] = target: T5, Aldo-keto reductase family 1 member C1 (Homo sapiens, UniProt Q04828); assay: Inhibition of human recombinant AKR1C1 assessed as 1-acenaphthenol oxidation by spectrophotometry
T5 sequence (Q04828 whole entry): T2 sequence (whole entry)

SMILES	Ki [1]	inhibition [2]	inhibition [7]	other results
NC(=O)c1ccccc1/N=C/c1cccc(O)c1	36 µM	< 10%		
O=C1CCC2(c3ccccc3)Nc3ccccc3N12 (stereo not drawn)	32 µM	43.5%		Ki [3]: 2.73 µM; IC50 [4]: 5.46 µM
O=C(O)CCNc1cc2ccccc2cc1C(=O)O	44 µM			
O=C(O)c1cc(-c2cccc(O)c2)nc2ccccc12	54 µM			
Cc1ccc(S(=O)(=O)Nc2cccc(C(=O)O)c2)cc1	111 µM	43.1%		
O=C(O)CCNS(=O)(=O)c1ccc2ccccc2c1	148 µM			
Cc1cc(C(=O)Nc2ccc(O)c(C(=O)O)c2)oc1C	82 µM	< 10%		
O=C(CC1SC(=O)NC1=O)Nc1ccccc1O (stereo not drawn)	2 µM	< 10%		inhibition [5]: 37%; Ki [3]: 0.107 µM; inhibition [6]: 35%; IC50 [4]: 0.213 µM
Cc1ccc(NC(=O)c2cccnc2)c(C(=O)O)c1		47.4%	33.1%	
CN(c1ccc(C(=O)O)cc1)S(=O)(=O)c1ccccc1	148 µM			
CC(=O)Nc1ccc(C(C#N)c2ccccc2)cc1 (stereo not drawn)	87 µM			
Cc1cccc(C(=O)Nc2ccccc2C(N)=O)c1		< 10%	10.8%	
O=C(O)c1cc(NC(=O)c2ccccc2F)ccc1O		30.1%	48.8%	
NC(=O)c1ccccc1NC(=O)c1ccncc1		22.5%	17.8%	
O=C(O)c1cccc(Nc2nc3ccccc3[nH]2)c1	142 µM	< 10%		
O=C(O)c1cccc(NCC(=O)c2ccccc2)c1	72 µM	44.8%		
Cc1ccn(Cc2cc(C(=O)O)c3ccccc3n2)n1	117 µM			
O=C(O)CNC=C1C(=O)CC(c2ccccc2)CC1=O (stereo not drawn)			18.4%	
O=C1COc2ccc(C(=O)c3ccccc3)cc2CN1	76 µM			
O=C(O)c1ccc(CNCc2ccccn2)cc1		< 10%	51.2%	
Cc1oc(C(N)=O)cc1COc1ccccc1C(N)=O			53.4%	Ki [8]: 122 µM
O=CN1CCN(C(=O)c2ccc3ccccc3c2)CC1			46.7%	Ki [8]: 64 µM
Cc1cc(Nc2cc(C(=O)O)ccc2C)nc(C)n1	144 µM	39.5%		
O=C(CSc1ncnc2[nH]cnc12)Nc1ccccn1			44.3%	Ki [8]: 69 µM
O=C(NCc1cc(=O)[nH]cn1)c1cc2ccccn2n1	118 µM	< 10%		
